Measurements of several laboratories.
Protocols differ between the studies behind these lines.

| Structure (SMILES) | host | medium | route | dose | notes | half-life |
| --- | --- | --- | --- | --- | --- | --- |
| CC(C(=O)Nc1c(F)cccc1F)N1CCN(c2ccccc2)CC1 (stereo not shown) | female C57BL/6 mouse | brain | intraperitoneal | 10 mg/kg |  | ~0.45 h |
| CC(C)C[C@H](NC(=O)[C@@H]1COCCCCCC(=O)N2C[C@H](F)C[C@H]2C(=O)N1)C(=O)[C@@]1(C)CO1 | male BALB/c mouse | plasma | oral | 150 mg/kg |  | 0.79 h |
| CCOc1ccc(N(C)S(=O)(=O)c2cc(Cl)sc2C(=O)Nc2cc(Cl)cc(C(=O)O)c2)cc1OC | male C57BL/6 mouse | brain | intraperitoneal | 10 mg/kg |  | 0.558 h |
| CC1=NN(/C(=N/c2nnc(C)s2)Nc2ccc(C)c(C)c2)C(c2cc(F)c(F)c(F)c2)S1 (stereo not shown) | male CD-1 mouse | plasma | intravenous | 1 mg/kg |  | 1.56 h |
| CC(=O)O[C@@]12CO[C@@H]1C[C@H](O)[C@@]1(C)C(=O)[C@H](O)C3=C(C)[C@@H](OC(=O)[C@H](O)[C@@H](NC(=O)OC(C)(C)C)c4ccccc4)C[C@@](O)([C@@H](OC(=O)c4ccccc4)[C@H]21)C3(C)C | male Kunming mouse | liver | oral | 20 mg/kg |  | 2.7 h |
| O=C(ONc1nc2nonc2nc1Nc1ccccc1F)c1ccc(OC(F)(F)F)cc1 | male C57BL/6 mouse | plasma | oral | 10 mg/kg |  | 0.25 to 0.45 h |
| CCOC(=O)c1cc(Cl)cc(NC(=O)c2sc(Cl)cc2S(=O)(=O)N(C)c2ccc(OCC)c(OC)c2)c1 | male C57BL/6 mouse | brain | intraperitoneal | 10 mg/kg |  | 2.14 h |
| Nc1ncn([C@H]2C[C@H](O)[C@@H](CO)O2)c(=O)n1 | female C57BL/6 mouse | plasma | oral | 0.4 mg/kg |  | 0.91 h |
| CN1CCN(C(=O)[C@H](CCCN[C@@H]2C[C@H]2c2ccc(F)cc2)NC(=O)c2ccc(-n3ccnn3)cc2)CC1 | CD-1 mouse | plasma | oral | 10 mg/kg |  | 4.98 h |
| COc1cc(C(=O)OCCCN2CCCN(CCCOC(=O)c3cc(OC)c(OC)c(OC)c3)CC2)cc(OC)c1OC | male CD-1 mouse | plasma | subcutaneous |  |  | 0.83 h |
| O=C1CCC(N2Cc3cc(NC(=O)c4cccc(F)c4)ccc3C2=O)C(=O)N1 (stereo not shown) | female CD-1 mouse | plasma | intravenous | 3 mg/kg |  | 1.2 h |
| FC(F)(F)c1nc2c(-c3cc(Cl)cc(Cl)c3)ccnc2[nH]1 | male C57BL/6 mouse | plasma | oral | 10 mg/kg |  | > 15 h |
| CCN1CCN(Cc2ccc(NC(=O)c3ccc(C)c(NC(=O)c4cncc(-c5cccs5)c4)c3)cc2C(F)(F)F)CC1 | mouse | plasma | intraperitoneal | 30 mg/kg | single dose | 2.71 h |
